Results as given in ChEMBL document CHEMBL4431355, “Design and synthesis of benzylpiperidine inhibitors targeting the menin-MLL1 interface” (Bioorg Med Chem Lett, 2016).

Legend:
[1] = target: Menin/Histone-lysine N-methyltransferase MLL (Homo sapiens, UniProt O00255); assay: Inhibition of human recombinant full length menin/MLL1 (unknown origin) interaction using Ac-SRWRFPARPGTGRR-Ahx-Ahx-K-FAM as substrate after 15 mins by fluorescence polarization binding assay; format: protein assay
MV4-11 = assay: Antiproliferative activity against human MV4-11 cells expressing MLL-AF4 after 7 days by MTS assay; format: functional, cell-based; conditions: for IC50: MV4-11, 168 h
Outline: (§1)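 Cells exposed to compounds for 7 days in a proliferation assay. IC50 is given as mean ± SD of triplicate determinations. K562 cells were tested up to 20 μM.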

K562 = assay: Antiproliferative activity against human K562 cells after 7 days by MTS assay; format: functional, cell-based; conditions: K562, 168 h; outline: as §1
[2] = target: T1, Menin/Histone-lysine N-methyltransferase MLL (Homo sapiens) (UniProt O00255+Q03164); assay: Inhibition of menin/MLL1 interaction in human MV4-11 cells assessed as reduction in HOXA9 mRNA level at 10 uM after 6 days by qRT-PCR analysis relative to control; format: cell-based
Outline: (§2)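 MV-4-11 cells incubated with compound for 6 days. HOXA9 expression measured by quantitative real-time PCR, normalized to β-actin and expressed relative to DMSO-treated cells. Triplicate means ± SD; experiment repeated 3 times.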

[3] = target: T1, Menin/Histone-lysine N-methyltransferase MLL (Homo sapiens); assay: Inhibition of menin/MLL1 interaction in human MV4-11 cells assessed as reduction in HOXA9 mRNA level after 6 days by qRT-PCR analysis; format: cell-based; outline: as §2
[4] = target: T1, Menin/Histone-lysine N-methyltransferase MLL (Homo sapiens); assay: Inhibition of human recombinant full length menin/MLL1 (unknown origin) interaction using Ac-SRWRFPARPGTGRR-Ahx-Ahx-K-FAM as substrate at 20 uM after 15 mins by fluorescence polarization binding assay; format: protein assay

T1 sequence (O00255 whole entry): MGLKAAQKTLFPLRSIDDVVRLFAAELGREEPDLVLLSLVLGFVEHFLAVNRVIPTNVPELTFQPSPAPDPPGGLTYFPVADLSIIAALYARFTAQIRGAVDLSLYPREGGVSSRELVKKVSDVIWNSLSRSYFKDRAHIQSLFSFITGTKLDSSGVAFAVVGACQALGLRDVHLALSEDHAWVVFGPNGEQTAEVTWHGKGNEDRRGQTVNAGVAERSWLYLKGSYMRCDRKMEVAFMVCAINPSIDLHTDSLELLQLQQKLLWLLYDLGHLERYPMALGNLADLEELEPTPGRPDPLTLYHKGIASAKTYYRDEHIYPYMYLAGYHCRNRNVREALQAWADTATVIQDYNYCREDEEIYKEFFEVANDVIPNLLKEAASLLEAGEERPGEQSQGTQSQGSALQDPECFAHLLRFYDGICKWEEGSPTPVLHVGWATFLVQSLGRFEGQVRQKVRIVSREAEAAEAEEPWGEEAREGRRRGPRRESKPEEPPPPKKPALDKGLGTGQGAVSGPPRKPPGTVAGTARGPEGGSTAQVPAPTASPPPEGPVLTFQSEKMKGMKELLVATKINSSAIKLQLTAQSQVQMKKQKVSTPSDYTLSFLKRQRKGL
T1 sequence (Q03164 1-2718 partner limits assumed): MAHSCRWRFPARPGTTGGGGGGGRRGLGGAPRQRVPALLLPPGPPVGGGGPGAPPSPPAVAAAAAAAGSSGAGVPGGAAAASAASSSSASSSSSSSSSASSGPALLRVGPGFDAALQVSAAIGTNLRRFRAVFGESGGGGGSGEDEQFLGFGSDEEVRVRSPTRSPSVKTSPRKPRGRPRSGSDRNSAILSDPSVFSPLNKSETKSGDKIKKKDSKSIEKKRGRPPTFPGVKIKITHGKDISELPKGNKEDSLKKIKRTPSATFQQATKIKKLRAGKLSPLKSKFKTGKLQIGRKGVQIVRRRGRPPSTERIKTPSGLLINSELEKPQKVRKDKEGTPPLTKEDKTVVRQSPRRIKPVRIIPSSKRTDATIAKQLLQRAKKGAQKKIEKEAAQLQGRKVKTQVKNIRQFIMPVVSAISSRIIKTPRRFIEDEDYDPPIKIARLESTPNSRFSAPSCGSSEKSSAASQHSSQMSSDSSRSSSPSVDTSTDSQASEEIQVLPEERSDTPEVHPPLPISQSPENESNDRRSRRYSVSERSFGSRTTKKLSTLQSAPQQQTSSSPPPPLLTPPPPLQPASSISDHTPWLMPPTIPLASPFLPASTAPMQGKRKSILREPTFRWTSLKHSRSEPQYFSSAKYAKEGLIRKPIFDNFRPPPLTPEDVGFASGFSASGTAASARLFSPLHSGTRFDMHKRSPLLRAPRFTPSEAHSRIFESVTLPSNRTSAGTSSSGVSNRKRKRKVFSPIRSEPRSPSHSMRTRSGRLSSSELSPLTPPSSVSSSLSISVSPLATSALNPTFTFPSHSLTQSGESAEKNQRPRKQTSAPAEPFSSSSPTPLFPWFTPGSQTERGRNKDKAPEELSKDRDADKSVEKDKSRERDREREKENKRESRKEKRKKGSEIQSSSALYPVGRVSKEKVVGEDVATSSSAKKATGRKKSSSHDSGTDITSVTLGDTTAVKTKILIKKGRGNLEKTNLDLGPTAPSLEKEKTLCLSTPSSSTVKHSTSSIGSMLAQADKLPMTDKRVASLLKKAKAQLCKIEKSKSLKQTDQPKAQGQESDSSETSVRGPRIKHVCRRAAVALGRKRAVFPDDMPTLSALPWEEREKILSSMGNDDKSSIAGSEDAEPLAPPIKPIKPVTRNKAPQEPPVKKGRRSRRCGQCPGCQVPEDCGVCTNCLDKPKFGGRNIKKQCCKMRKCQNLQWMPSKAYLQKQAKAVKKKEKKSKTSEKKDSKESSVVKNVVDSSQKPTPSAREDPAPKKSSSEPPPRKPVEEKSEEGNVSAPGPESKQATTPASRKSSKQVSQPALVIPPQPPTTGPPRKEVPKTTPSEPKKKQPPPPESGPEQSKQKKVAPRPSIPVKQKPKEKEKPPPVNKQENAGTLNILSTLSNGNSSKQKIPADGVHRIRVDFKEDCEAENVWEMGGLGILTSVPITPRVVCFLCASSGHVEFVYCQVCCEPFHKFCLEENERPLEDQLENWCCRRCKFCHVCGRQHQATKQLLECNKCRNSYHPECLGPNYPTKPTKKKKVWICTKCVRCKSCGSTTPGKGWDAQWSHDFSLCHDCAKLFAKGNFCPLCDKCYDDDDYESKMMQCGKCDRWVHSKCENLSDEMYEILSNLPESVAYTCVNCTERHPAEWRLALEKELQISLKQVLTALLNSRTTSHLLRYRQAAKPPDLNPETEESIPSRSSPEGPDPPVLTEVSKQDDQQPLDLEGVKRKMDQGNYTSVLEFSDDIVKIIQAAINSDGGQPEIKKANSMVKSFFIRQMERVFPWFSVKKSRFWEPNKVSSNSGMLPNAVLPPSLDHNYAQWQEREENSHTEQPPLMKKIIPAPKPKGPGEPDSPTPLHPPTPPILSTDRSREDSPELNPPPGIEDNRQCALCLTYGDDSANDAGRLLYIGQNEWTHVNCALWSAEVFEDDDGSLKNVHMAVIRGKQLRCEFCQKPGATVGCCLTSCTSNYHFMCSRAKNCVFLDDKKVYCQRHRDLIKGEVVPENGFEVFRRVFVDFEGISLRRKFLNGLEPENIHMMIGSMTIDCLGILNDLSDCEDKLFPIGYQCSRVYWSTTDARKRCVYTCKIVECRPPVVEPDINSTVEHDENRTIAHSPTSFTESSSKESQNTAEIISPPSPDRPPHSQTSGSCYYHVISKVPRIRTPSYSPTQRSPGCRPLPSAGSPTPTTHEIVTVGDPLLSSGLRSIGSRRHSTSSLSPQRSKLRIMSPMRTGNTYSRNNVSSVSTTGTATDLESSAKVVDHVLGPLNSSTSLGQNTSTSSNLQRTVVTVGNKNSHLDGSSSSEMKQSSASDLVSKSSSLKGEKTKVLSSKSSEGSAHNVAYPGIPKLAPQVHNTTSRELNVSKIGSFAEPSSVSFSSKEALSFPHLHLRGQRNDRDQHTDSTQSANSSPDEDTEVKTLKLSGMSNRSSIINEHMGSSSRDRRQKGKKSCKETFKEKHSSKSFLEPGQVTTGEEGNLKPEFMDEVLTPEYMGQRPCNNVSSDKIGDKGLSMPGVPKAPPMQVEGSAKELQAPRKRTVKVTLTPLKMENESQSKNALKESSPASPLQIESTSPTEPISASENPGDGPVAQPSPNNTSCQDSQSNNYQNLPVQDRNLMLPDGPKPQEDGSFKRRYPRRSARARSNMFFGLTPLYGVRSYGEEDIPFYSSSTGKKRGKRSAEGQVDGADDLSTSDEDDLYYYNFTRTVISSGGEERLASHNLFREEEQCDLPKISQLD
T1 sequence (Q03164 2719-3969 partner limits assumed): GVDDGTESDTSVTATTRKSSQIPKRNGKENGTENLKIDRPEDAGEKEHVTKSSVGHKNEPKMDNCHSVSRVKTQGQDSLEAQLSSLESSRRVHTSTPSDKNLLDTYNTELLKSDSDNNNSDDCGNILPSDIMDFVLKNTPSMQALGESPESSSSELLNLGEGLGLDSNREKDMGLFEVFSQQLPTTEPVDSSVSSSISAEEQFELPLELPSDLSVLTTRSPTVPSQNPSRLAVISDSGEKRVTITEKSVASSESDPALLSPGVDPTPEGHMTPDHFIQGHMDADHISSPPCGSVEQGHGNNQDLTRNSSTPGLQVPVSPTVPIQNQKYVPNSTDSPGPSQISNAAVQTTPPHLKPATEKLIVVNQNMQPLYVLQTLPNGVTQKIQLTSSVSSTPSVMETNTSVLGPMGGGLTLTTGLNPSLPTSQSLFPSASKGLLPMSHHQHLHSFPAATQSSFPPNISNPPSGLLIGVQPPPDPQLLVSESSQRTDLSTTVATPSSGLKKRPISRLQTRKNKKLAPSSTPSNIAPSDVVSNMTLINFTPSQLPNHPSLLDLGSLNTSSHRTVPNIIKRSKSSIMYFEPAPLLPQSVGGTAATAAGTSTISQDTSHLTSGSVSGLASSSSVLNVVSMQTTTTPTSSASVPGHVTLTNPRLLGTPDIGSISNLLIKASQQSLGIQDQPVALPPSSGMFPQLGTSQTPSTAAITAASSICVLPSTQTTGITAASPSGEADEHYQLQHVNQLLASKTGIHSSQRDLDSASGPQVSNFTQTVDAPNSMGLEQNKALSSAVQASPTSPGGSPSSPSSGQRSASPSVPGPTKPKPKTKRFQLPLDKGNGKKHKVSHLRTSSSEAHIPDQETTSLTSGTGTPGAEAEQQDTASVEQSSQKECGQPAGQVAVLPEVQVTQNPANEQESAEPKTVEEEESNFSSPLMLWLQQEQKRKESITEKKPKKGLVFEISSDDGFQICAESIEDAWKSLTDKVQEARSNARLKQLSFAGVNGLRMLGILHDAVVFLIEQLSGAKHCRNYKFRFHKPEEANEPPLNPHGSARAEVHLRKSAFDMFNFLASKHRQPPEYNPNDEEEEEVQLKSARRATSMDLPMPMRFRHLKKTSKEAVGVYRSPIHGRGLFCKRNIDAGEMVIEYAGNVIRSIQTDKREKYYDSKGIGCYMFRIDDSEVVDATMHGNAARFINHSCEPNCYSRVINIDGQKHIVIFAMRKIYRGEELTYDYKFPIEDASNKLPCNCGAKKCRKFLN
Menin/Histone-lysine N-methyltransferase MLL, sequence (O00255 whole entry): as the sequence (O00255 whole entry) above
Menin/Histone-lysine N-methyltransferase MLL, sequence (Q03164 1-2718 partner limits assumed): as the sequence (Q03164 1-2718 partner limits assumed) above
Menin/Histone-lysine N-methyltransferase MLL, sequence (Q03164 2719-3969 partner limits assumed): as the sequence (Q03164 2719-3969 partner limits assumed) above

| IC50 [1] | IC50 (MV4-11) | IC50 (K562) | SMILES | also measured |
| --- | --- | --- | --- | --- |
| > 20000 nM | – | – | N#Cc1ccc(OCCN2CCN(c3ncnc4sc(CC(F)(F)F)cc34)CC2)cc1 | – |
| 2240 nM | 2330 nM | > 20 µM | FC(F)(F)Cc1cc2c(NCC3CCN(Cc4ccccc4)CC3)ncnc2s1 | – |
| 1070 nM | 1280 nM | > 20 µM | COc1ccc(CN2CCC(CNc3ncnc4sc(CC(F)(F)F)cc34)CC2)cc1 | – |
| 1220 nM | 4150 nM | > 20 µM | NCCOc1cccc(CN2CCC(Nc3ncnc4sc(CC(F)(F)F)cc34)CC2)c1 | – |
| 220 nM | 790 nM | > 20 µM | FC(F)(F)Cc1cc2c(NC3CCN(Cc4ccsc4)CC3)ncnc2s1 | Activity (MV4-11): Dose-dependent effect; inhibition [2]: 70%; inhibition [3]: Dose-dependent effect |
| 1120 nM | 1650 nM | 9.51 µM | CNCCCOc1cccc(CN2CCC(Nc3ncnc4sc(CC(F)(F)F)cc34)CC2)c1 | – |
| > 20000 nM | – | – | N#Cc1ccc(NCCN2CCN(c3ncnc4sc(CC(F)(F)F)cc34)CC2)cc1 | – |
| – | – | – | O=[N+]([O-])c1cccc(CN2CCC(Nc3ncnc4sc(CC(F)(F)F)cc34)CC2)c1 | inhibition [4]: 43% |
| 470 nM | 1020 nM | > 20 µM | FC(F)(F)Cc1cc2c(NC3CCN(Cc4ccccc4)CC3)ncnc2s1 | Activity (MV4-11): Dose-dependent effect |
| – | – | – | FC(F)(F)Cc1cc2c(NC3CCN(Cc4ccc5ccccc5c4)CC3)ncnc2s1 | inhibition [4]: 15.6% |
| – | – | – | FC(F)(F)Cc1cc2c(NCC3CCN(Cc4ccc(C(F)(F)F)cc4)CC3)ncnc2s1 | inhibition [4]: 18.5% |
| 770 nM | 6490 nM | > 20 µM | FC(F)(F)Cc1cc2c(NC3CCN(CC4CC4)CC3)ncnc2s1 | – |
| 4690 nM | – | – | FC(F)(F)Cc1cc2c(NC3CCN(Cc4ccco4)CC3)ncnc2s1 | – |
| 1170 nM | 2980 nM | > 20 µM | Fc1ccc(CN2CCC(CNc3ncnc4sc(CC(F)(F)F)cc34)CC2)cc1 | – |
| – | – | – | FC(F)(F)Cc1cc2c(NC3CCN(Cc4cccc5ccccc45)CC3)ncnc2s1 | inhibition [4]: 2.4% |
| – | – | – | N#Cc1ccc(CN2CCC(CNc3ncnc4sc(CC(F)(F)F)cc34)CC2)cc1 | inhibition [4]: 33.4% |
| 2700 nM | – | – | FC(F)(F)Cc1cc2c(NC3CCN(Cc4ccncc4)CC3)ncnc2s1 | – |
| 2350 nM | – | – | CN1CCC(Oc2cccc(CN3CCC(Nc4ncnc5sc(CC(F)(F)F)cc45)CC3)c2)CC1 | – |
| 640 nM | 2420 nM | > 20 µM | COc1ccc(CN2CCC(Nc3ncnc4sc(CC(F)(F)F)cc34)CC2)cc1 | – |

| IC50 [1] | IC50 (MV4-11) | IC50 (K562) | SMILES | also measured |
| --- | --- | --- | --- | --- |
| 13400 nM | – | – | FC(F)(F)Cc1cc2c(NC3CCN(Cc4cccc(OC5CCNCC5)c4)CC3)ncnc2s1 | – |
| 32800 nM | – | – | FC(F)(F)Cc1cc2c(NC3CCNCC3)ncnc2s1 | – |
| 780 nM | 3490 nM | > 20 µM | CN(C)CCOc1cccc(CN2CCC(Nc3ncnc4sc(CC(F)(F)F)cc34)CC2)c1 | – |
| 430 nM | 1020 nM | 9.12 µM | N#Cc1ccc(OCCCN2CCN(c3ncnc4sc(CC(F)(F)F)cc34)CC2)cc1 | Activity (MV4-11): Dose-dependent effect |
| – | – | – | FC(F)(F)Cc1cc2c(NC3CCN(Cc4ccc(C(F)(F)F)cc4)CC3)ncnc2s1 | inhibition [4]: -2.5% |
| 1540 nM | 2690 nM | > 20 µM | N#Cc1ccc(NCCCN2CCN(c3ncnc4sc(CC(F)(F)F)cc34)CC2)cc1 | – |
| 1800 nM | – | – | FC(F)(F)Cc1cc2c(NC3CCN(CCc4ccccc4)CC3)ncnc2s1 | – |
| – | – | – | C#CCN1CCC(Nc2ncnc3sc(CC(F)(F)F)cc23)CC1 | inhibition [4]: 31.3% |
| 7350 nM | – | – | CN(C)CCCOc1cccc(CN2CCC(Nc3ncnc4sc(CC(F)(F)F)cc34)CC2)c1 | – |
| – | – | – | N#Cc1ccc(CN2CCC(Nc3ncnc4sc(CC(F)(F)F)cc34)CC2)cc1 | inhibition [4]: 25% |
| 1260 nM | – | – | Nc1cccc(CN2CCC(Nc3ncnc4sc(CC(F)(F)F)cc34)CC2)c1 | – |
| 3800 nM | – | – | Cc1cccc(CN2CCC(CNc3ncnc4sc(CC(F)(F)F)cc34)CC2)c1 | – |
| – | 640 nM | > 20 µM | CC1(C)CN=C(N2CCN(c3ncnc4sc(CC(F)(F)F)cc34)CC2)S1 | – |
| – | – | – | FC(F)(F)Cc1cc2c(Nc3ccc(Cc4ccccc4)cc3)ncnc2s1 | inhibition [4]: 2% |
| 670 nM | 390 nM | > 20 µM | NCCCOc1cccc(CN2CCC(Nc3ncnc4sc(CC(F)(F)F)cc34)CC2)c1 | Activity (MV4-11): Dose-dependent effect; inhibition [3]: Dose-dependent effect |
| – | – | – | FC(F)(F)Cc1cc2c(NC3CCN(Cc4ccc(-c5ccccc5)cc4)CC3)ncnc2s1 | inhibition [4]: 4.6% |
| 2000 nM | 6320 nM | > 20 µM | Fc1ccc(CN2CCC(Nc3ncnc4sc(CC(F)(F)F)cc34)CC2)cc1 | – |
| 5670 nM | – | – | CCCN1CCC(Nc2ncnc3sc(CC(F)(F)F)cc23)CC1 | – |
